Source: ChEMBL document CHEMBL1130099, “Stabilized analogs of thymopentin. 2. 1,2- and 3,4-ketomethylene pseudopeptides” (J Med Chem, 1997)
Values belong to the compound of their own block, whether it stands above or below them.

Key:
CCRF-CEM [1] = test: Binding efficacy expressed as counts remaining after competition was subtracted from total of Thymopentin and divided by the counts reduced by authentic Thymopentin; type: functional, Homo sapiens
Procedure, shortened: (§1)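 CEM cells at 5×10^6 cells/0.1 mL binding buffer, given unlabeled peptide over 10^-6 to 10^-3 M plus radiolabeled thymopentin (548 000 cpm), 30 min at 25 °C. Diluted with ice-cold buffer, washed twice by centrifugation, bound counts by scintillation. Efficacy = (total thymopentin binding − counts after competition)/(reduction by authentic thymopentin); mean ± SEM over repeated trials.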

CCRF-CEM [2] = test: Ability to bound CEM cell measured as competition for displacement of radiolabeled Thymopentin from the receptor; type: functional, Homo sapiens; procedure, shortened: as §1
[3] = The plasma half life of compound was determined on heparin prepared by human plasma; Not degraded; conditions: in vivo
Mus musculus = species on record: Mus musculus; test: The plasma half life of compound was determined on heparin prepared by mouse plasma; Not degraded; type: ADME
Procedure, shortened: (§2)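 Half-life in heparinized mouse plasma: peptide incubated for variable times, then parent decrease and degradation products resolved and quantified by HPLC absorbance.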

[4] = The plasma half life of compound was determined on heparin prepared by human plasma.
[5] = The plasma half life of compound was determined on heparin prepared by mouse plasma.; type: ADME; procedure, shortened: as §2
[6] = The plasma half life of compound was determined on EDTA prepared by mouse plasma.; type: ADME
Procedure, shortened: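 Peptide incubated in EDTA-treated mouse plasma for variable times. Loss of parent and appearance of degradation products quantified by HPLC with absorbance detection; half-life in min.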

Compound: CCCC[C@H](CC(=O)[C@@H](N)CCCN=C(N)N)C(=O)N[C@@H](CC(=O)O)C(=O)N[C@@H](C(=O)N[C@@H](Cc1ccccc1)C(=O)O)C(C)C
Binding (CCRF-CEM [1]): 71% | Binding competition (CCRF-CEM [2]): 1713 mean counts

Compound: CC(C)[C@H](CC(=O)[C@H](CC(=O)O)NC(=O)[C@@H]1CCCN1C(=O)[C@H](N)CCCN=C(N)N)C(=O)N[C@@H](Cc1ccccc1)C(=O)O
Binding (CCRF-CEM [1]): 72% | Binding competition (CCRF-CEM [2]): 1686 mean counts

Compound: CCCC[C@H](CC(=O)[C@@H](N)CCCN=C(N)N)C(=O)N[C@@H](CC(=O)O)C(=O)N[C@H](C(=O)N[C@@H](Cc1ccccc1)C(=O)O)C(C)C (stereo in doubt; 2a-B)
Binding (CCRF-CEM [1]): 47% | Binding competition (CCRF-CEM [2]): 2176 mean counts

T1/2 [3]: Not degraded | T1/2 (Mus musculus): Not degraded
Compound: CC(C)[C@H](CC(=O)[C@H](CC(=O)O)NC(=O)[C@H](CCCCN)N(C)C(=O)[C@@H](N)CCCN=C(N)N)C(=O)N[C@@H](Cc1ccccc1)C(=O)O
Binding (CCRF-CEM [1]): 13% | Binding competition (CCRF-CEM [2]): 2820 mean counts

Compound: CCCC[C@H](CC(=O)[C@@H](N)CCCN=C(N)N)C(=O)N[C@@H](CC(=O)O)C(=O)N[C@H](C(=O)N[C@@H](Cc1ccccc1)C(N)=O)C(C)C (stereo in doubt; 2b-B)
Binding (CCRF-CEM [1]): 0% | Binding competition (CCRF-CEM [2]): 3648 mean counts

Compound: CCCC[C@H](NC(=O)[C@@H](N)CCCN=C(N)N)C(=O)N[C@@H](CC(=O)O)C(=O)C[C@H](C(=O)N[C@@H](Cc1ccccc1)C(=O)O)C(C)C (stereo in doubt; 3b-B)
Binding (CCRF-CEM [1]): 85% | Binding competition (CCRF-CEM [2]): 1447 mean counts

Compound: C[C@H](CC(=O)[C@H](CC(=O)O)NC(=O)[C@H](CCCCN)NC(=O)[C@@H](N)CCCN=C(N)N)C(=O)N[C@@H](Cc1ccccc1)C(=O)O (stereo in doubt; 3e-B)
Binding (CCRF-CEM [1]): 24% | Binding competition (CCRF-CEM [2]): 2606 mean counts

Compound: CCCC[C@H](CC(=O)[C@@H](N)CCCN=C(N)N)C(=O)N[C@@H](CC(=O)O)C(=O)N[C@H](C(=O)N[C@@H](Cc1ccccc1)C(=O)O)C(C)C (stereo in doubt; 2a-C)
Binding (CCRF-CEM [1]): 20% | Binding competition (CCRF-CEM [2]): 2687 mean counts

Compound: CCCC[C@H](CC(=O)[C@@H](N)CCCN=C(N)N)C(=O)N[C@@H](CC(=O)O)C(=O)N[C@H](C(=O)N[C@@H](Cc1ccccc1)C(N)=O)C(C)C (stereo in doubt; 2b-A)
Binding competition (CCRF-CEM [2]): 3627 mean counts

Compound: C[C@H](CC(=O)[C@H](CC(=O)O)NC(=O)[C@H](CCCCN)NC(=O)[C@@H](N)CCCN=C(N)N)C(=O)N[C@@H](Cc1ccccc1)C(=O)O (stereo in doubt; 3e-A)
Binding (CCRF-CEM [1]): 47% | Binding competition (CCRF-CEM [2]): 2172 mean counts

Compound: CCCC[C@H](CC(=O)[C@@H](N)CCCN=C(N)N)C(=O)N[C@@H](CC(=O)O)C(=O)N[C@H](C(=O)N[C@@H](Cc1ccccc1)C(=O)O)C(C)C (stereo in doubt; 2a-D)
Binding (CCRF-CEM [1]): 39% | Binding competition (CCRF-CEM [2]): 2333 mean counts

Compound: CC(C)[C@H](CC(=O)[C@H](CC(=O)O)NC(=O)[C@@H]1CCCN1C(=O)[C@H](N)CCCN=C(N)N)C(=O)N[C@@H](Cc1ccccc1)C(N)=O
Binding (CCRF-CEM [1]): 20% | Binding competition (CCRF-CEM [2]): 2692 mean counts

Compound: CCCC[C@H](NC(=O)[C@@H](N)CCCN=C(N)N)C(=O)N[C@@H](CC(=O)O)C(=O)C[C@H](C(=O)N[C@@H](Cc1ccccc1)C(=O)O)C(C)C (stereo in doubt; 3b-A)
Binding (CCRF-CEM [1]): 96% | Binding competition (CCRF-CEM [2]): 1232 mean counts

half-life [4]: 12.5 min
Compound: CCCC[C@H](CC(=O)[C@@H](N)CCCN=C(N)N)C(=O)N[C@@H](CC(=O)O)C(=O)N[C@H](C(=O)N[C@@H](Cc1ccccc1)C(=O)O)C(C)C (stereo in doubt; 2a-A)
Binding (CCRF-CEM [1]): 44% | Binding competition (CCRF-CEM [2]): 2222 mean counts

Compound: CC(C)[C@H](CC(=O)[C@H](CC(=O)O)NC(=O)[C@H](CCCCN)NC(=O)[C@@H](N)CCCN=C(N)N)C(=O)N[C@@H](Cc1ccccc1)C(=O)O (stereo in doubt; 3a-B)
Binding (CCRF-CEM [1]): 103% | Binding competition (CCRF-CEM [2]): 1091 mean counts

half-life [5]: 2.4 min | half-life [6]: 5.8 min | half-life [4]: 2.7 min
Compound: CC(C)[C@H](CC(=O)[C@H](CC(=O)O)NC(=O)[C@H](CCCCN)NC(=O)[C@@H](N)CCCN=C(N)N)C(=O)N[C@@H](Cc1ccccc1)C(=O)O (stereo in doubt; 3a-A)
Binding (CCRF-CEM [1]): 115% | Binding competition (CCRF-CEM [2]): 844 mean counts
